Test results as given in article PMC6078096 (Environmental toxicology and pharmacology, 2018).
Counter-ions that a name gives are not always drawn.

Legend:
[1] = molecular target: T1, human estrogen sulfotransferase (SULT1E1) (Homo sapiens, UniProt P49888); assay: Inhibition of SULT1E1-catalyzed sulfation of [3H]estradiol; type: biochemical; details: 7.0 nM estradiol
T1 sequence (P49888 1-294): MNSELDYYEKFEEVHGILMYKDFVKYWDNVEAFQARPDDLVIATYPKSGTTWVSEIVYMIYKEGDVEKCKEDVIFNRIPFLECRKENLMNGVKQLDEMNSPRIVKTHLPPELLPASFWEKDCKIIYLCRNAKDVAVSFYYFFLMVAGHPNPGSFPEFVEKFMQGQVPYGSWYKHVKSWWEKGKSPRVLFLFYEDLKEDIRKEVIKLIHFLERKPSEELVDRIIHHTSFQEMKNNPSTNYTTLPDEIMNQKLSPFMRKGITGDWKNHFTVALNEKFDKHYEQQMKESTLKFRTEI
In short: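 Purified recombinant human enzyme expressed in E. coli BL21(DE3). Test compound added in ethanol at 0.01–10,000 nM. Equilibrated 3 min at 37 °C, started with 3.0 ng enzyme, run 4 min. Stopped with Tris-HCl pH 8.7 plus chloroform. Aqueous [3H]estradiol-3-sulfate counted by scintillation. Triplicates. IC50 fitted from % of control rate.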

[2] = metabolite in human plasma; ref Quinete et al., 2017; cited from earlier work
[3] = circulating steroid in humans; ref White and Porterfield, 2013; cited from earlier work

Oc1ccc(-c2ccc(Cl)cc2)cc1 [4’-OH-PCB 3, 4-chloro-4’-hydroxybiphenyl]
fold higher IC50 value for SULT1E1 than 4-OH-PCB 11 and 4’-OH PCB 25 [1]: ~200 fold

Oc1ccc(-c2ccc(Cl)cc2Cl)cc1Cl [4’-OH-PCB 25, 2,3’,4-trichloro-4’-hydroxybiphenyl]
estimated half-life in human plasma [2]: 6.5 years

O=S(=O)(O)Oc1ccc(-c2ccc(Cl)cc2Cl)cc1Cl [4’-PCB 25 Sulfate, 2,3’,4-trichloro-4’-biphenylsulfate]
IC50 value for SULT1E1, fold greater than the estradiol concentration [1]: over 50 fold

C[C@]12CC[C@H](O)CC1=CC[C@@H]1[C@@H]2CC[C@]2(C)C(=O)CC[C@@H]12 [DHEA, dehydroepiandrosterone]
half-life [3]: 0.25 to 0.5 h

C[C@]12CC[C@H](OS(=O)(=O)O)CC1=CC[C@@H]1[C@@H]2CC[C@]2(C)C(=O)CC[C@@H]12 [DHEA-sulfate, dehydroepiandrosterone sulfate]
half-life [3]: 7 to 10 h
